The results in this text go back to BindingDB's records for doi:10.1021/jm980722p (Merck Research Laboratories, 1999).

This assay has as its target Integrin alpha-IIb/beta-3 (Homo sapiens, UniProt P08514+P05106). The assay is described as follows: The compound was tested in vitro for the inhibition of aggregation of human gel-filtered platelets(GFP). The method in brief:
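Human gel-filtered platelets at 2 × 10⁸/mL were mixed with 0.1 mg/mL human fibrinogen, 1 mM CaCl₂ and the test compound, then challenged with ADP. Aggregation was read by light transmittance at 37 °C against control samples.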

Sequence of Integrin alpha-IIb/beta-3 (P05106 27-788 limits assumed): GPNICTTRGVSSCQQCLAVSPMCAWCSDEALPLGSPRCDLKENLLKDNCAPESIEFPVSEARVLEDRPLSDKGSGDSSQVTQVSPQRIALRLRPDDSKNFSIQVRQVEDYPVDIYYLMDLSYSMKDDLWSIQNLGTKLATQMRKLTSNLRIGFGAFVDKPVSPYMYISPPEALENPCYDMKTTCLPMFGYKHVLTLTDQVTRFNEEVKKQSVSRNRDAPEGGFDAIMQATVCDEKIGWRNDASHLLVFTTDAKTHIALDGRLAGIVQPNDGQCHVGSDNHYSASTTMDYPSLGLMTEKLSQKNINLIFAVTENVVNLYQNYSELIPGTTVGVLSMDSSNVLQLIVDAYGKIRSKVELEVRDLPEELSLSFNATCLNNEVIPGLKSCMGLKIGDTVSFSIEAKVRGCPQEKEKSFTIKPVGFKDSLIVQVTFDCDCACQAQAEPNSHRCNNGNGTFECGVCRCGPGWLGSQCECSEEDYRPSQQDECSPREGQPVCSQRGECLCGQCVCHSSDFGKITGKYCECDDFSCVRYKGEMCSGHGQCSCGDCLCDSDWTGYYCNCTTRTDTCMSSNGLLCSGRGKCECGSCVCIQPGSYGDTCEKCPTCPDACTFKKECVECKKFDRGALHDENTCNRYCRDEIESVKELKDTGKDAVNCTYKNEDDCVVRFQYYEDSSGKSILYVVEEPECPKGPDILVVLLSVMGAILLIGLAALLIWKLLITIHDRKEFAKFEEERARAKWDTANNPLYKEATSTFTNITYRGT
Sequence of Integrin alpha-IIb/beta-3 (P08514 32-887 limits assumed): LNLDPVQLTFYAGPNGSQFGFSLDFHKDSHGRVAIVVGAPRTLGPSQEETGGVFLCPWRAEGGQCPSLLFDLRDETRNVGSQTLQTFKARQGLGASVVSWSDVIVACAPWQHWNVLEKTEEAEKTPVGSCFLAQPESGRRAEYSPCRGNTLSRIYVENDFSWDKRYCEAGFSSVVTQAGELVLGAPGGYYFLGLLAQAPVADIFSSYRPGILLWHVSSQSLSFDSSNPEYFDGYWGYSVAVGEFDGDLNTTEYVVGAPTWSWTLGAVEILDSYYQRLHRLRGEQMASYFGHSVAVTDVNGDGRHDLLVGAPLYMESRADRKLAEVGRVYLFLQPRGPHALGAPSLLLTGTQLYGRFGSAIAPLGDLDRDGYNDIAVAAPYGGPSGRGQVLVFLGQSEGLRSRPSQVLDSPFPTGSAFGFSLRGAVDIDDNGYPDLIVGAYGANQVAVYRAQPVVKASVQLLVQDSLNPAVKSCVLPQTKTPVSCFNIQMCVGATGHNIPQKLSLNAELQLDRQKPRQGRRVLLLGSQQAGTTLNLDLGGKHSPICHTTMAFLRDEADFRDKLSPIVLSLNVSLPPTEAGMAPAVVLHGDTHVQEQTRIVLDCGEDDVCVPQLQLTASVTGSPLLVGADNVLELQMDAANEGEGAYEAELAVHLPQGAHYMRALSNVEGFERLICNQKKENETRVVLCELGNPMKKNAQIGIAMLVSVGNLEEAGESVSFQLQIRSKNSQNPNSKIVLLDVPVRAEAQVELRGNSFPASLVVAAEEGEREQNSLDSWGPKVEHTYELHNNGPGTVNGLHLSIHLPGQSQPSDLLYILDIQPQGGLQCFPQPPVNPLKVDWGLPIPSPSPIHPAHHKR
Sequence of Integrin alpha-IIb/beta-3 (P08514 891-1039 limits assumed): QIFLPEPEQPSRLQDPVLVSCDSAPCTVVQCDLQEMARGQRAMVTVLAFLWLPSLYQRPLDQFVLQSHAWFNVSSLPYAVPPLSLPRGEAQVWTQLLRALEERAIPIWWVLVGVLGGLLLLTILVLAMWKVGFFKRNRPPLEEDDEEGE

On to `O=C(NC[C@@H](NS(=O)(=O)c1cccnc1)C(=O)O)c1cc2cc(CCC3CCNCC3)sc2s1`, for which the half-inhibitory concentration (IC50) stood at 19 nM. That is a double-digit nanomolar value.
The result for `O=C(NC[C@H](NS(=O)(=O)c1cccnc1)C(=O)O)c1cc2cc(C3CCNCC3)sc2s1` [(S)-3-[(5-Piperidin-4-yl-thieno[2,3-b]thiophene-2-carbonyl)-amino]-2-(pyridine-3-sulfonylamino)-propionic acid] reads 21 nM.
The value for `CCOCCS(=O)(=O)N[C@@H](CNC(=O)c1cc2sc(CCC3CCNCC3)cc2s1)C(=O)O` [(S)-2-(2-Ethoxy-ethanesulfonylamino)-3-{[5-(2-piperidin-4-yl-ethyl)-thieno[3,2-b]thiophene-2-carbonyl]-amino}-propionic acid] was 10 nM; that for `CCCCS(=O)(=O)N[C@@H](CNC(=O)c1cc2cc(CCC3CCNCC3)sc2s1)C(=O)O` [(S)-2-(Butane-1-sulfonylamino)-3-{[5-(2-piperidin-4-yl-ethyl)-thieno[2,3-b]thiophene-2-carbonyl]-amino}-propionic acid] was 32 nM; that for `O=C(NC[C@H](NS(=O)(=O)c1cccs1)C(=O)O)c1cc2sc(CCC3CCNCC3)cc2s1` [(S)-3-{[5-(2-Piperidin-4-yl-ethyl)-thieno[3,2-b]thiophene-2-carbonyl]-amino}-2-(thiophene-2-sulfonylamino)-propionic acid] was 13 nM.
For the compound `O=C(NC[C@H](NS(=O)(=O)c1cccnc1)C(=O)O)c1cc2sc(CCC3CCNCC3)cc2s1` [(S)-3-{[5-(2-Piperidin-4-yl-ethyl)-thieno[3,2-b]thiophene-2-carbonyl]-amino}-2-(pyridine-3-sulfonylamino)-propionic acid], half-maximal inhibition (IC50) required 15 nM. This IC50 and that of the compound before are within 1.5-fold of each other.
The result for `CS(=O)(=O)N[C@@H](CNC(=O)c1cc2cc(CCC3CCNCC3)sc2s1)C(=O)O` [(S)-2-Methanesulfonylamino-3-{[5-(2-piperidin-4-yl-ethyl)-thieno[2,3-b]thiophene-2-carbonyl]-amino}-propionic acid] reads 15 nM.
The result for `CS(=O)(=O)N[C@@H](CNC(=O)c1cc2sc(CCC3CCNCC3)cc2s1)C(=O)O` [(S)-2-Methanesulfonylamino-3-{[5-(2-piperidin-4-yl-ethyl)-thieno[3,2-b]thiophene-2-carbonyl]-amino}-propionic acid] reads 14 nM; that for `O=C(NC[C@H](NS(=O)(=O)c1ccc(Cl)cc1)C(=O)O)c1cc2cc(CCC3CCNCC3)sc2s1` [(S)-2-(4-Chloro-benzenesulfonylamino)-3-{[5-(2-piperidin-4-yl-ethyl)-thieno[2,3-b]thiophene-2-carbonyl]-amino}-propionic acid], 11 nM.
`O=C(NC[C@H](NS(=O)(=O)c1cccnc1)C(=O)O)c1cc2cc(CCCC3CCNCC3)sc2s1` [(S)-3-{[5-(3-Piperidin-4-yl-propyl)-thieno[2,3-b]thiophene-2-carbonyl]-amino}-2-(pyridine-3-sulfonylamino)-propionic acid] yielded an IC50 of 23 nM.
In turn, `O=C(NC[C@@H](NS(=O)(=O)c1ccccc1)C(=O)O)c1cc2cc(CCC3CCNCC3)sc2s1` yielded an IC50 of 36 nM.
`O=C(O)CCNC(=O)c1cc2sc(CCC3CCNCC3)cc2s1` [3-{[5-(2-Piperidin-4-yl-ethyl)-thieno[3,2-b]thiophene-2-carbonyl]-amino}-propionic acid] displayed an IC50 of 500 nM.
The value for `O=C(NC[C@H](NS(=O)(=O)c1cccs1)C(=O)O)c1cc2cc(CCC3CCNCC3)sc2s1` [(S)-3-{[5-(2-Piperidin-4-yl-ethyl)-thieno[2,3-b]thiophene-2-carbonyl]-amino}-2-(thiophene-2-sulfonylamino)-propionic acid] was 9 nM; that for `O=C(O)CCNC(=O)c1cc2cc(CCC3CCNCC3)sc2s1` [3-{[5-(2-Piperidin-4-yl-ethyl)-thieno[2,3-b]thiophene-2-carbonyl]-amino}-propionic acid] was 410 nM; that for `CCOCCS(=O)(=O)N[C@@H](CNC(=O)c1cc2cc(CCC3CCNCC3)sc2s1)C(=O)O` [(S)-2-(2-Ethoxy-ethanesulfonylamino)-3-{[5-(2-piperidin-4-yl-ethyl)-thieno[2,3-b]thiophene-2-carbonyl]-amino}-propionic acid] was 7 nM.
The value for `CCCCS(=O)(=O)N[C@@H](CNC(=O)c1cc2sc(CCC3CCNCC3)cc2s1)C(=O)O` [(S)-2-(Butane-1-sulfonylamino)-3-{[5-(2-piperidin-4-yl-ethyl)-thieno[3,2-b]thiophene-2-carbonyl]-amino}-propionic acid] was 10 nM.

One may read the IC50 as the concentration that inhibits the measured activity by half.
